Reference: ChEMBL document CHEMBL3861998, “Development of 6-arylcoumarins as nonsteroidal progesterone antagonists. Structure-activity relationships and fluorescence properties” (Bioorg Med Chem, 2016)

What was measured:
[1] = target: T1, Progesterone receptor (Homo sapiens, UniProt P06401); experiment: Antagonist activity at PR in human T47D cells assessed as inhibition of progesterone-induced alkaline phosphatase expression after 24 hrs by alkaline phopshatase assay; format: cell-based
T1 sequence (P06401 whole entry): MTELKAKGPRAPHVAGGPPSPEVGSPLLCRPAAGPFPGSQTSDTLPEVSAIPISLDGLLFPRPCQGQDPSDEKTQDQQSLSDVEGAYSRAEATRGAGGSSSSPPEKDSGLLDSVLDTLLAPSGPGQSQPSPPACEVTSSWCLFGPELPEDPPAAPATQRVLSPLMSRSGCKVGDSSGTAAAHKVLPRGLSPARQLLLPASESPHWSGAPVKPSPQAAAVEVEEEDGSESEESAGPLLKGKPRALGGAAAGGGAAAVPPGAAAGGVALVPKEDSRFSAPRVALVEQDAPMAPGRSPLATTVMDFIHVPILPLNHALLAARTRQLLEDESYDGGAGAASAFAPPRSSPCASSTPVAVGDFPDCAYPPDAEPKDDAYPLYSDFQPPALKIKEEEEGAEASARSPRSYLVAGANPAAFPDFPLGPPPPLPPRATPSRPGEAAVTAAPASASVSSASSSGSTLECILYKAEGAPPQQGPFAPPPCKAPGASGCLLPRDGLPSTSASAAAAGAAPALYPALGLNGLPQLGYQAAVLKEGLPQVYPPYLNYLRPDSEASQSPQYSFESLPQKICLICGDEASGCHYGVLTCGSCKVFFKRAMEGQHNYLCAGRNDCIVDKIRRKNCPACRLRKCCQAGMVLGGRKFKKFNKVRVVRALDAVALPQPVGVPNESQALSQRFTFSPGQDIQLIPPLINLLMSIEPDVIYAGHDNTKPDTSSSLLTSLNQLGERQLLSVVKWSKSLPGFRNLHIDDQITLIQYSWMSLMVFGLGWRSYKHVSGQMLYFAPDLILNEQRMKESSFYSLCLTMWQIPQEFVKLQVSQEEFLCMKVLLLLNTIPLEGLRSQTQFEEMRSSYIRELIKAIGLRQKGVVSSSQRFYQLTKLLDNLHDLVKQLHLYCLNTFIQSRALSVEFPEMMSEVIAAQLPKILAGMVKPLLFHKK
Method in brief: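 T-47D cells seeded at 10^4 cells/well and incubated overnight at 37°C, 5% CO₂. Fresh medium with compound added for 24 h. Cells fixed in 1.8% formalin in PBS and washed. Substrate was 1 mg/mL p-nitrophenyl phosphate in diethanolamine buffer, pH 9.0, 2 mM MgCl₂, for 2 h at room temperature in the dark. Stopped with 1 M NaOH; absorbance read at 405 nm.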

[2] = target: T1, Progesterone receptor; experiment: Displacement of [1,2,6,7-3H]progesterone from recombinant human GST-tagged PR-LBD (675 to 933 residues) expressed in baculovirus-infected insect cells measured after 24 hrs by liquid scintillation counting method
Method in brief: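 Incubated with 4 nM [³H]progesterone and compound (final DMSO 3%) for 24 h at 4°C in the dark. Nonspecific binding set with 200-fold excess unlabeled progesterone. Free ligand removed with dextran/γ-globulin-coated charcoal, 5 min at 4°C, then centrifuged; supernatant counted by liquid scintillation. Duplicates.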

[3] = target: T2, Androgen receptor (Mus musculus, UniProt P19091); experiment: Antagonist activity at AR in mouse SC3 cells assessed as inhibition of dihydrotestosterone-induced cell growth 10^-5 to 10^-7 M measured after 3 days by CCK8 assay; format: cell-based; conditions: sc-3, 72 h
T2 sequence (P19091 whole entry): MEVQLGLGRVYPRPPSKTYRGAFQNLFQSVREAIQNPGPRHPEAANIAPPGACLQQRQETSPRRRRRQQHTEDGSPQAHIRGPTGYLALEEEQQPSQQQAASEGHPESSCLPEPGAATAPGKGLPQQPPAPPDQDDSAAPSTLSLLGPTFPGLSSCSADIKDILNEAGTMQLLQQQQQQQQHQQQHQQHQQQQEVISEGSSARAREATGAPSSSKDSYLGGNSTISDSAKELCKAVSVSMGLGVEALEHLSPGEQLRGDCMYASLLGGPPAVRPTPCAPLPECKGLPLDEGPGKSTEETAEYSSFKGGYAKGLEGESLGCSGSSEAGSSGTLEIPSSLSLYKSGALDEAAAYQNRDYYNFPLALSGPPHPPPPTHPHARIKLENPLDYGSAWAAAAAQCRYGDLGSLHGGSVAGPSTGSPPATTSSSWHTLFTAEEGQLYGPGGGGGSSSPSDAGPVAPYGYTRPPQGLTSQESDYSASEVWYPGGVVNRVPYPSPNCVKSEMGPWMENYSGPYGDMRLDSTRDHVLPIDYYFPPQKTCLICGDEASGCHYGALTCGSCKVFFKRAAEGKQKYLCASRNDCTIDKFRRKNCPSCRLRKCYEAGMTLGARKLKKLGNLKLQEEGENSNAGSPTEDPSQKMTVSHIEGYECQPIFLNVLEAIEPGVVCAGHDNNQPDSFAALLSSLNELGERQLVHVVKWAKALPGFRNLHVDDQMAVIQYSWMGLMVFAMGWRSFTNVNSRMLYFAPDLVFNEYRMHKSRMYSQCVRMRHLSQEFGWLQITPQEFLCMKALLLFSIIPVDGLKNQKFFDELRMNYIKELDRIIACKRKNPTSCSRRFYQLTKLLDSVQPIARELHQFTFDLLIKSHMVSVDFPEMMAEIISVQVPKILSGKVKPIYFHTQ
Method in brief: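 SC-3 cells maintained in MEMα with 2% FBS and 1 nM DHT, 37°C, 5% CO2. Seeded at 20,000 cells/mL in MEMα with 2% charcoal-stripped FBS and held 24 h. Serial dilutions of compound (DMSO control) added with 1 nM DHT, then 3 days at 37°C. WST-8 (CCK-8) added for 2 h, absorbance read at 450 nm. Triplicate or more.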

[4] = species on record: Mus musculus; experiment: Cytotoxicity against mouse SC3 cells assessed as effect on cell growth at 10^-5 to 10^-7 M after 3 days by CCK8 assay; format: toxicity; conditions: sc-3, 72 h
Method in brief: (§1)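 SC-3 cells kept in MEMα with 2% FBS and 1 nM DHT at 37°C, 5% CO₂. Trypsinized, diluted to 20,000 cells/mL in MEMα with 2% charcoal-stripped FBS, seeded and held 24 h. Serial dilutions of compound or DMSO control added with 1 nM DHT. Incubated 3 days at 37°C. Cell number read by WST-8 (CCK-8), 2 h, absorbance at 450 nm. Triplicate or more.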

[5] = target: T3, Glucocorticoid receptor (Homo sapiens, UniProt P04150); experiment: Displacement of [3H]dexamethasone from human GR measured after 18 hrs by scintillation counting method
T3 sequence (P04150 whole entry): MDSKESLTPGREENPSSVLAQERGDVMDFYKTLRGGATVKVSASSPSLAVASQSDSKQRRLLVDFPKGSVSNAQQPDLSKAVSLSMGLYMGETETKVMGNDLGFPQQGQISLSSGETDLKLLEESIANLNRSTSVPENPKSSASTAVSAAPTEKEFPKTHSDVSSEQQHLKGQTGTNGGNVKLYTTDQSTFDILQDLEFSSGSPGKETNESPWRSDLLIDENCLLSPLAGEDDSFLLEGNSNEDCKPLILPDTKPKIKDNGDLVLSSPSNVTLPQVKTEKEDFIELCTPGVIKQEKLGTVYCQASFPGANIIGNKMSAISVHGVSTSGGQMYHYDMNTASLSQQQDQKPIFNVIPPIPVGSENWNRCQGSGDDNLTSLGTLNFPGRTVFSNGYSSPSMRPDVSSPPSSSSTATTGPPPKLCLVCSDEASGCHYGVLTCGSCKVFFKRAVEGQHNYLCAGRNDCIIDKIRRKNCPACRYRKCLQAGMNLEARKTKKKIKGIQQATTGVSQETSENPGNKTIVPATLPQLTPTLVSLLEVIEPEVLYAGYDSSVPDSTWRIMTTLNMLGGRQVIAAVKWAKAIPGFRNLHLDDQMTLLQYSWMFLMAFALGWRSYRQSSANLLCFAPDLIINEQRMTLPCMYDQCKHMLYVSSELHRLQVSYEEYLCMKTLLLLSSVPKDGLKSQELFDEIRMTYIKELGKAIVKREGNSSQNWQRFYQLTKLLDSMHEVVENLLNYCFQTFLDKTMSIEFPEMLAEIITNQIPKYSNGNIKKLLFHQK
Method in brief: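 hGR at 1.25 nM final in 50 mM KH₂PO₄ pH 7.4 with 10 mM sodium molybdate and 1 mM DTT. Incubated with 10^-9 M [³H]dexamethasone and compounds at 10^-7 to 10^-5 M, 0.4% DMSO, for 18 h. Nonspecific binding set with 10^-5 M triamcinolone acetonide. Bound ligand collected by vacuum filtration on glass-fiber filters and counted. Duplicates.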

[6] = target: T2, Androgen receptor; experiment: Antagonist activity at AR in mouse SC3 cells assessed as inhibition of dihydrotestosterone-induced cell growth at 10^-5 M measured after 3 days by CCK8 assay; format: cell-based; conditions: sc-3, 72 h, 10 µM; method in brief: as §1

SMILES | IC50 [1] [nM] | further results
N#Cc1ccc(-c2ccc3oc(=O)ccc3c2)n1CC1CCCCC1 | 31 | –
CCN(CC)c1cc2oc(=O)ccc2cc1-c1ccc(C#N)n1CC#N | 850 | –
N#Cc1ccc(-c2ccc3oc(=O)ccc3c2)n1Cc1ccccc1 | 56 | IC50 [2]: 790 nM
CCCCCCn1c(C#N)ccc1-c1cc2c(C)cc(=O)oc2cc1OC | 180 | –
CCCCCCn1c(C#N)ccc1-c1ccc2oc(=O)ccc2c1 | 34 | IC50 [2]: 160 nM
N#Cc1ccc(-c2ccc3oc(=O)ccc3c2)n1Cc1ccc2ccccc2c1 | 290 | –
N#Cc1ccc(-c2ccc3oc(=O)ccc3c2)n1Cc1cc(F)cc(F)c1 | 160 | –
CC(C)(O)C(=O)Nc1ccc([N+](=O)[O-])c(C(F)(F)F)c1 [HYDROXYFLUTAMIDE] | – | inhibition (INH) [3]: Active
O=c1ccc2cc(-c3sccc3Cl)ccc2o1 | 230 | –
Cc1cc(=O)oc2cc(O)c(-c3ccc(C#N)n3C)cc12 | 300 | IC50 [2]: 15700 nM
COc1cc2oc(=O)cc(C)c2cc1-c1ccc(C#N)n1CC1CCCCC1 | 550 | –
COc1cc2oc(=O)cc(C)c2cc1-c1ccc(C#N)n1Cc1ccc(F)cc1 | 570 | –
COc1cc2oc(=O)cc(C)c2cc1-c1ccc(C#N)n1C | 24 | IC50 [2]: 990 nM; inhibition (INH) [3]: Active; Activity [4]: Non-Toxic
Cc1ccsc1-c1ccc2oc(=O)ccc2c1 | 150 | –
CCn1c(C#N)ccc1-c1ccc2oc(=O)ccc2c1 | 220 | –
COc1cc2oc(=O)cc(C)c2cc1-c1ccc(C#N)[nH]1 | 260 | –

SMILES | IC50 [1] [nM] | further results
CCn1c(C#N)ccc1-c1cc2c(C)cc(=O)oc2cc1OC | 38 | –
COc1cc2oc(=O)cc(C)c2cc1-c1ccc(C#N)n1Cc1ccc(C#N)cc1 | 480 | –
CC(=O)c1ccc(-c2ccc3oc(=O)ccc3c2)s1 | 240 | –
Cc1ccc(-c2ccc3oc(=O)ccc3c2)s1 | 440 | –
N#Cc1ccc(Cn2c(C#N)ccc2-c2ccc3oc(=O)ccc3c2)cc1 | 290 | –
N#Cc1ccc(-c2ccc3oc(=O)ccc3c2)n1Cc1ccc([N+](=O)[O-])cc1 | 450 | –
N#Cc1ccc(-c2ccc3oc(=O)ccc3c2)n1Cc1c(F)c(F)c(F)c(F)c1F | 190 | –
CCN(CC)c1cc2oc(=O)ccc2cc1-c1ccc(C#N)n1C | 240 | IC50 [5]: 10000 nM; IC50 [2]: 1360 nM; inhibition (INH) [6]: Active; Activity [4]: Non-Toxic
N#Cc1ccc(-c2ccc3oc(=O)ccc3c2)s1 | 140 | –
CCN(CC)c1cc2oc(=O)ccc2cc1-c1ccc(C#N)n1CC | 250 | –
CCN(CC)c1cc2oc(=O)ccc2cc1-c1ccc(C#N)n1Cc1ccccc1 | 580 | –
N#CCn1c(C#N)ccc1-c1ccc2oc(=O)ccc2c1 | 15800 | –
N#Cc1ccc(-c2ccc3oc(=O)ccc3c2)[nH]1 | 140 | –
COc1cc2oc(=O)cc(C)c2cc1-c1ccc(C#N)n1Cc1ccccc1 | 230 | –
CCN(CC)c1cc2oc(=O)ccc2cc1-c1ccc(C#N)[nH]1 | 120 | –
N#Cc1ccc(-c2ccc3oc(=O)ccc3c2)n1Cc1ccc(F)cc1 | 210 | –
